In ChEMBL document CHEMBL3124801, “Structure-based optimization of tyrosine kinase inhibitor CLM3. Design, synthesis, functional evaluation, and molecular modeling studies” (J Med Chem, 2014) one finds IC50 and inhibition data, which are given here for twelve compounds.

The structures appear in SMILES notation.

In general, IC50 refers to the point on the concentration scale where inhibition reaches its midpoint. What is called inhibition is the drop in the measured response relative to a control, in per cent.

One experiment has as its system HUVEC. Description: Antiproliferative activity against HUVEC after 72 hrs by cell counter. The following applies: Homo sapiens.
In experiment [1] the test system is TT. Kind of experiment: Antiproliferative activity against human TT cells after 72 hrs by cell counter.
In experiment [2] the target is Proto-oncogene tyrosine-protein kinase receptor Ret (Homo sapiens) (UniProt P07949). Kind of experiment: Inhibition of recombinant human RET at 100 uM incubated for 5 mins with substrate prior to protein addition by fluorescence assay relative to control. Summed up:
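Human recombinant RET was assayed with Omnia Tyr peptide 7 substrate at 30 °C, from 1 mM ATP and 1 mM DTT stocks, with DMSO ≤1% final. Mix plus inhibitor was preincubated 5 min before kinase was added to start the reaction. Fluorescence (ex 360/em 485 nm) was followed over time, and activity was taken from a linear fit of intensity versus time. Compounds were screened at 100 μM.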

Experiment [3] can be described thus: Antiproliferative activity against HNDF after 72 hrs by cell counter. To be noted: Homo sapiens.
Experiment [4] can be described thus: Antiproliferative activity against HMVEC-d cells after 72 hrs. To be noted: Homo sapiens.
For experiment [5], the system named is TT. Description: Antiproliferative activity against human TT cells.
The test system of the next experiment is 8305C. Kind of experiment: cells. The following applies: Homo sapiens, 72 h.

Proto-oncogene tyrosine-protein kinase receptor Ret (Homo sapiens), sequence (P07949 whole entry): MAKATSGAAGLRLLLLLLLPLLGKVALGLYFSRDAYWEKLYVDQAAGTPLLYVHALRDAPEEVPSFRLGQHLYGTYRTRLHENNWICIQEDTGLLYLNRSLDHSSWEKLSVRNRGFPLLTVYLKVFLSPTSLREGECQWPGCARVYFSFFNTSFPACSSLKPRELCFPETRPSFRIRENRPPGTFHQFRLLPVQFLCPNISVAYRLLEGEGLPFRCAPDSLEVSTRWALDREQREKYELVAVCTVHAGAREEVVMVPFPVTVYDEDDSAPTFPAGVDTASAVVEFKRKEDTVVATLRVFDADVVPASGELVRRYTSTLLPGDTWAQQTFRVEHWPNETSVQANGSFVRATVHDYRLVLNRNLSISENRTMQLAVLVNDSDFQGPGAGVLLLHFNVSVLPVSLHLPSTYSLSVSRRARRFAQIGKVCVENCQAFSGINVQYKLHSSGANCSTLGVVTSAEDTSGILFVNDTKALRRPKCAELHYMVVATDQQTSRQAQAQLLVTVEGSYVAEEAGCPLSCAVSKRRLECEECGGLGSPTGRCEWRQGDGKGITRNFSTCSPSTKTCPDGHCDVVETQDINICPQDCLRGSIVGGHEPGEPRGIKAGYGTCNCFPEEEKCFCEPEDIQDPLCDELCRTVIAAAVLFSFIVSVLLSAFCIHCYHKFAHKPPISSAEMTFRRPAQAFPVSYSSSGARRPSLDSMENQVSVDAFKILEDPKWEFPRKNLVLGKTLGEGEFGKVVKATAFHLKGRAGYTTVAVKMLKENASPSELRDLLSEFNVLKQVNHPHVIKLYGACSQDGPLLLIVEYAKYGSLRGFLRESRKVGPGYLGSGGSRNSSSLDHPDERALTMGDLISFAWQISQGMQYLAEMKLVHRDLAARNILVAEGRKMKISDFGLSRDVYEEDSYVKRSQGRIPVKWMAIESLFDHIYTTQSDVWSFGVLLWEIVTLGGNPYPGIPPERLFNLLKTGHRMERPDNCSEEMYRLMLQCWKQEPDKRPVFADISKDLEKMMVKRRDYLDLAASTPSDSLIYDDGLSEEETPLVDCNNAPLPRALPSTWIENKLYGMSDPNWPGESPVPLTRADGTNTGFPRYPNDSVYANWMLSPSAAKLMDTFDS

Turning to `O=C(Nc1ccccc1)Nc1cccc(CNc2ncnc3c2cnn3CCc2ccccc2)c1`, the IC50 was found to be 13.4 µM in the experiment on HUVEC and 8.42 µM with TT [1].
Take `O=C(Nc1ccc([N+](=O)[O-])cc1)Nc1cccc(CNc2ncnc3c2cnn3CCc2ccccc2)c1`: the inhibition in experiment [2] is 37%.
Still for that read-out and setting: the result for `O=[N+]([O-])c1ccc(S(=O)(=O)Nc2cccc(CNc3ncnc4c3cnn4CCc3ccccc3)c2)cc1` reads 57%.
As for `O=C(Nc1cccc(CNc2ncnc3c2cnn3CCc2ccccc2)c1)c1ccc(Br)cc1`, the results for the IC50 in the experiment with HUVEC and in the experiment on TT [1] were 9.83 µM and 13.5 µM, respectively.
The corresponding values for `O=S(=O)(Nc1cccc(CNc2ncnc3c2cnn3CCc2ccccc2)c1)c1ccccc1` are 22.6 µM and 8.08 µM.
In the case of `O=C(Nc1cccc(CNc2ncnc3c2cnn3CCc2ccccc2)c1)c1ccccc1`, the IC50 in the experiment on HUVEC is 15.3 µM; in the experiment with TT [1] it was 13.8 µM.
For `COc1ccc(S(=O)(=O)Nc2cccc(CNc3ncnc4c3cnn4CCc3ccccc3)c2)cc1OC`, in experiment [2], the inhibition stood at 8%.
`O=C(Nc1ccc(Br)cc1)Nc1cccc(CNc2ncnc3c2cnn3CCc2ccccc2)c1`: the figures for the half-maximal inhibitory concentration (IC50) in the experiment with HUVEC and in the experiment with TT [1] were 18.6 µM and 9.86 µM, respectively.
On to `O=S(=O)(Cc1ccccc1)Nc1cccc(CNc2ncnc3c2cnn3CCc2ccccc2)c1`, for which the half-inhibitory concentration (IC50) came out at 50.7 µM in the experiment on HUVEC, 5.97 µM in the experiment with TT [1] and 23.6 µM in experiment [3].
On to `C[C@@H](Nc1ncnc2c1cnn2CCc1ccccc1)c1ccccc1`, for which, in experiment [2], the inhibition came out at 48%. Moreover, the IC50 stood at 0.0004 µM in experiment [4], 26.9 µM with TT [5] and 9.2 µM in the experiment with 8305C.
With `O=C(Nc1cccc(CNc2ncnc3c2cnn3CCc2ccccc2)c1)c1ccc([N+](=O)[O-])cc1`, the half-inhibitory concentration (IC50) was 16.6 µM with HUVEC, 6.13 µM with TT [1] and 22 µM in experiment [3].
Consider `O=C(Nc1cccc(CNc2ncnc3c2cnn3CCc2ccccc2)c1)c1ccc(F)cc1`, for which the concentration for half-maximal inhibition (IC50) was determined as 15.9 µM in the experiment with HUVEC and 13.6 µM with TT [1].
